Reference: ChEMBL document CHEMBL4390691, “Discovery of 1,3-dihydro-2H-imidazo[4,5-c]quinolin-2-ones based novel, potent and PI3Kδ selective inhibitors” (Bioorg Med Chem Lett, 2019)

Legend:
[1] = biological target: T1, Phosphatidylinositol 4,5-bisphosphate 3-kinase catalytic subunit delta isoform (Homo sapiens, UniProt O00329); assay: Inhibition of human PI3Kdelta using PIP2 as substrate after 1 hr
T1 sequence (O00329 whole entry): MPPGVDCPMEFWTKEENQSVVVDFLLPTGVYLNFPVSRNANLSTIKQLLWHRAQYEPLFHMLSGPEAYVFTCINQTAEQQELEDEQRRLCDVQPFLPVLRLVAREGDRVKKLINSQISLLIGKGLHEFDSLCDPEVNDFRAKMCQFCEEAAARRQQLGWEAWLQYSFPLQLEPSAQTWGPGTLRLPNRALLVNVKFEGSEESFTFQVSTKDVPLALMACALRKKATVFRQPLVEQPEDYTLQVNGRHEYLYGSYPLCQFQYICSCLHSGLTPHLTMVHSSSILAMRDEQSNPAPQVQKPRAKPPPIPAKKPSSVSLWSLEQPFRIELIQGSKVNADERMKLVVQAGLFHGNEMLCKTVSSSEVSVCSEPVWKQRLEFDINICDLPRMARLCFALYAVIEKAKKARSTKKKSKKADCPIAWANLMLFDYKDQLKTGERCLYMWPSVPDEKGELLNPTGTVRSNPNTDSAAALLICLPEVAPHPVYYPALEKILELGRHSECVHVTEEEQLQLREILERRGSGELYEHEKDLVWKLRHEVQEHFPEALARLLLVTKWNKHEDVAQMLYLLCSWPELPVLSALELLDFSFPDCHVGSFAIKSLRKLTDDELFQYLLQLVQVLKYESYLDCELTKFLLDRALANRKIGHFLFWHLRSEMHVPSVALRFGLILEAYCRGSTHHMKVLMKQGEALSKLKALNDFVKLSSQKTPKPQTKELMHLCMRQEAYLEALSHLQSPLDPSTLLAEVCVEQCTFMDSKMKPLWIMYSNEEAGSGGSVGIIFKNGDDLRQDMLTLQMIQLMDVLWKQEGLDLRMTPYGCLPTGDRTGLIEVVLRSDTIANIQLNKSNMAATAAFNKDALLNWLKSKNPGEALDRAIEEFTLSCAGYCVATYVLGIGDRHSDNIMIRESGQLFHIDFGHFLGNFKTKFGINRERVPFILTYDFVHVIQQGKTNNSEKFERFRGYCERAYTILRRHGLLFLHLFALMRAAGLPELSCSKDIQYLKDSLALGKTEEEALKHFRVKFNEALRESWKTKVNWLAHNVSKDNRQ

[2] = biological target: Phosphatidylinositol 4,5-bisphosphate 3-kinase catalytic subunit gamma isoform (Homo sapiens, UniProt P48736); assay: Inhibition of human PI3Kgamma using PIP2 as substrate after 1 hr
[3] = biological target: Phosphatidylinositol 4,5-bisphosphate 3-kinase catalytic subunit alpha isoform (Homo sapiens, UniProt P42336); assay: Inhibition of human PI3Kalpha using PIP2 as substrate after 1 hr
[4] = Tmax in C57BL/6J mouse at 3 mg/kg, po measured up to 30 hrs by LC-MS/MS analysis; format: ADME, organism-based; details: in vivo
How it was run: (§1)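 Male C57BL/6J mice (n = 6) received single doses of 3 mg/kg po or 1 mg/kg iv. Plasma concentrations were measured by LC-MS. Values are mean ± SD. Oral bioavailability (%F) was calculated from the ratio to iv AUC.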

[5] = Half life in C57BL/6J mouse at 3 mg/kg, po measured up to 30 hrs by LC-MS/MS analysis; format: ADME, organism-based; details: in vivo; how it was run: as §1
[6] = biological target: Serine/threonine-protein kinase mTOR (Homo sapiens, UniProt P42345); assay: Inhibition of mTOR (unknown origin) assessed as reduction in p70S6K phosphorylation
[7] = AUC (0 to infinity) in C57BL/6J mouse 1 mg/kg, iv measured up to 30 hrs by LC-MS/MS analysis; format: ADME, organism-based; set-up: dose 1 mg/kg, time infinity, route intravenous; details: in vivo
How it was run: (§2)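 Single-dose PK in male C57BL/6J mice (n = 6), dosed 1 mg/kg iv or 3 mg/kg orally. Plasma drug levels were measured by LC-MS, and PK parameters (Tmax, Cmax, t1/2, Cl, AUC, %F) were derived. Values are given as mean ± SD. Oral bioavailability was calculated against the iv AUC.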

[8] = Clearance in C57BL/6J mouse at 1 mg/kg, iv measured up to 30 hrs by LC-MS/MS analysis; format: ADME, organism-based; details: in vivo; how it was run: as §1
[9] = AUC (0 to infinity) in C57BL/6J mouse 3 mg/kg, po measured up to 30 hrs by LC-MS/MS analysis; format: ADME, organism-based; set-up: dose 3 mg/kg, route oral, time infinity; details: in vivo; how it was run: as §2
[10] = Cmax in C57BL/6J mouse at 3 mg/kg, po measured up to 30 hrs by LC-MS/MS analysis; format: ADME, organism-based; set-up: dose 3 mg/kg, route oral; details: in vivo; how it was run: as §1
[11] = biological target: Phosphatidylinositol 4,5-bisphosphate 3-kinase catalytic subunit beta isoform (Homo sapiens, UniProt P42338); assay: Inhibition of human PI3Kbeta using PIP2 as substrate after 1 hr
[12] = Oral bioavailability in C57BL/6J mouse at 3 mg/kg measured up to 30 hrs by LC-MS/MS analysis; format: ADME, organism-based; details: in vivo; how it was run: as §1
TMD8 = assay: Antiproliferative activity against human TMD8 cells; format: functional, cell-based

Sequence of Phosphatidylinositol 4,5-bisphosphate 3-kinase catalytic subunit beta isoform (P42338 whole entry, canonical isoform): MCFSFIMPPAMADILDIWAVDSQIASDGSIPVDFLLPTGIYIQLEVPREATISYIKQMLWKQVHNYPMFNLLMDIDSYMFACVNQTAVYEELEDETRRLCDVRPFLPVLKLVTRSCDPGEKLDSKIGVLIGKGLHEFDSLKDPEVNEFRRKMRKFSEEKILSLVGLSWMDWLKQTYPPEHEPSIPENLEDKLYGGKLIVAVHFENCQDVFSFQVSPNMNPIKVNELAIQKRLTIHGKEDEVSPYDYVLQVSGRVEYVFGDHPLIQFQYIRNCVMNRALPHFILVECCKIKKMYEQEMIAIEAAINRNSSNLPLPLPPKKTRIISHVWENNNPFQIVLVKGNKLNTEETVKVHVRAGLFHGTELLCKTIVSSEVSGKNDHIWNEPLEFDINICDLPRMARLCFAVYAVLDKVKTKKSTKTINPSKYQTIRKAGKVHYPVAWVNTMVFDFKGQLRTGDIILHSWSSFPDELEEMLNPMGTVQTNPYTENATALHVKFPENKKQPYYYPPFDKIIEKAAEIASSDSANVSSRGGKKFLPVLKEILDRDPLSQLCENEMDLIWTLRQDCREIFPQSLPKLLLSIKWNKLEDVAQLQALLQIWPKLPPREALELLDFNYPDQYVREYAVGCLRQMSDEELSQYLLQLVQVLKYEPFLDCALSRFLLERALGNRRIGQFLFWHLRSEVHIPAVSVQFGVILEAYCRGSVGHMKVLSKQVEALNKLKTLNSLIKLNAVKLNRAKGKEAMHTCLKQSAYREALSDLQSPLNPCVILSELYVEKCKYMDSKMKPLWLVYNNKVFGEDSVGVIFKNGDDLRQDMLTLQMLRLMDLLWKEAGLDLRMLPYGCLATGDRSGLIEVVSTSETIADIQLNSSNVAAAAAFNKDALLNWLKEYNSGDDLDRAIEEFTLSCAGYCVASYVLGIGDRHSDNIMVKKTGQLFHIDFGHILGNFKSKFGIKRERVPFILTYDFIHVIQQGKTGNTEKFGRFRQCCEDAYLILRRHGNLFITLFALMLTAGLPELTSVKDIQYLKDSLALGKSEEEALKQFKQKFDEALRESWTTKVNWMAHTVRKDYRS
Sequence of Phosphatidylinositol 4,5-bisphosphate 3-kinase catalytic subunit alpha isoform (P42336 whole entry, looked up, canonical isoform): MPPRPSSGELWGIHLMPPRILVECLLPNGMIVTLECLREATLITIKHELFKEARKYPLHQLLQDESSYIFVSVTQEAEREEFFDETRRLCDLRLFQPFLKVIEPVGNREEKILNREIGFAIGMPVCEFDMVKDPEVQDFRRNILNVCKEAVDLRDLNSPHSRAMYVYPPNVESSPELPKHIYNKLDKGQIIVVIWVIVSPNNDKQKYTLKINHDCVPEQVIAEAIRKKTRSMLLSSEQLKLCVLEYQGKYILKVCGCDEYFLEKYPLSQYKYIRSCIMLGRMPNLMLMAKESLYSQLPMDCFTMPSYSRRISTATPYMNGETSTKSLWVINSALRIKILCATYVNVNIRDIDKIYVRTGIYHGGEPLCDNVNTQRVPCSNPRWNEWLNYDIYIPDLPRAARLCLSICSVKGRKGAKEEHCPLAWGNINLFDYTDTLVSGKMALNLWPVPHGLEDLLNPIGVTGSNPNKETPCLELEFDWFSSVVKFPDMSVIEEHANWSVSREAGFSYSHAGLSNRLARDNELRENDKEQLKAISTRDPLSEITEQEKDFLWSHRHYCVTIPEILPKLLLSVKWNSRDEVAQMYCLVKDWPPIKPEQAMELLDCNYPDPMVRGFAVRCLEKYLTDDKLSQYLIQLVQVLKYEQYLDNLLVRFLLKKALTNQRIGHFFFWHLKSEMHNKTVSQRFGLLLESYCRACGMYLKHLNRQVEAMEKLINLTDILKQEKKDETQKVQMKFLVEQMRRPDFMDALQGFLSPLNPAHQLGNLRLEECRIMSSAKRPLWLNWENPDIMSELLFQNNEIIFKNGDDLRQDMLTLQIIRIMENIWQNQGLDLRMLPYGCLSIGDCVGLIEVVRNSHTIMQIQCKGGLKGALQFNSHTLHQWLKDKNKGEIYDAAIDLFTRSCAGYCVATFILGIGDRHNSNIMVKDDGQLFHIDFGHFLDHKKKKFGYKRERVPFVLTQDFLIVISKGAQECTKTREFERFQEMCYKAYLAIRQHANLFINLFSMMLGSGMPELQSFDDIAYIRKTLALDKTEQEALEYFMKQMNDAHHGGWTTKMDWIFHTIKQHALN
Sequence of Phosphatidylinositol 4,5-bisphosphate 3-kinase catalytic subunit gamma isoform (P48736 whole entry, canonical isoform): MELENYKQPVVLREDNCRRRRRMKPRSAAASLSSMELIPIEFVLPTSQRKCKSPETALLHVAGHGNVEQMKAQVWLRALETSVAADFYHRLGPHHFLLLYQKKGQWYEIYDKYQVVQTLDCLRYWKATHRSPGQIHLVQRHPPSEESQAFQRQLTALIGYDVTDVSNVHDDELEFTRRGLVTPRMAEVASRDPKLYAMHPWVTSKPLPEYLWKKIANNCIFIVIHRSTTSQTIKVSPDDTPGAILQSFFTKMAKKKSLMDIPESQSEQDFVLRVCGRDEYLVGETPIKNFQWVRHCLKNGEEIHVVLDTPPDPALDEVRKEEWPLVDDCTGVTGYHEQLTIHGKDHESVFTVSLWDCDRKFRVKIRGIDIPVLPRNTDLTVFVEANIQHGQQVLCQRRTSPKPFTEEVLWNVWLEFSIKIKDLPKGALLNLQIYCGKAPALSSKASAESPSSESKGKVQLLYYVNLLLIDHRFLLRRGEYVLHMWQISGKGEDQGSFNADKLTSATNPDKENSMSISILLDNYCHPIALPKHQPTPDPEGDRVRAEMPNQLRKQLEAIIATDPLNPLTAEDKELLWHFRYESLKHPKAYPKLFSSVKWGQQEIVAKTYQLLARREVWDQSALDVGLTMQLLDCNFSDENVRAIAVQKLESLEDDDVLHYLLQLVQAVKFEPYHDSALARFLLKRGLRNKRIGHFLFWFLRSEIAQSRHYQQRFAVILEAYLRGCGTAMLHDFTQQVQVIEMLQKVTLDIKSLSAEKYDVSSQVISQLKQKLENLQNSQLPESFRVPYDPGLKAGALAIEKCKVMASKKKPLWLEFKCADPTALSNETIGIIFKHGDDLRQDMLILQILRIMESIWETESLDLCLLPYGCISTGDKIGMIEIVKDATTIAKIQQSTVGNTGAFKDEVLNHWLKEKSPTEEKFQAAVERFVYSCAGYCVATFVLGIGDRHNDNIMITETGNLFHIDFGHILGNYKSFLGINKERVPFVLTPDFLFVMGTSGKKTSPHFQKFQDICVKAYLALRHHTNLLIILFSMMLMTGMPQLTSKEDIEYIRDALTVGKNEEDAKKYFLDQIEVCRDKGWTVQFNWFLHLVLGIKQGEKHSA

For `COc1ccc(Cn2c(=O)n(C)c3c4cc(-c5cnc(OC)c(C)c5)ccc4ncc32)cc1`, the IC50 [1] was 11.1 nM.

`COc1ccc(Cn2c(=O)n(C)c3c4cc(-c5cnc(OC)c(NS(=O)(=O)C(C)C)c5)ccc4ncc32)cc1` gave an IC50 [1] of 6.2 nM.

`COc1ccc(Cn2c(=O)n(C)c3c4cc(-c5cnc(OC)c(NS(=O)(=O)C6CC6)c5)ccc4ncc32)cc1` showed an IC50 [1] of 5.9 nM.

For `COc1ccc(Cn2c(=O)n(C)c3c4cc(-c5ccccc5)ccc4ncc32)cc1`, the IC50 [1] was 29.4 nM.

Work on `COc1ccc(Cn2c(=O)n(C)c3c4cc(-c5cnc6ccccc6c5)ccc4ncc32)cc1` yielded an IC50 [2] of 38 nM, an IC50 [3] of 421 nM and a Tmax [4] of 0.38 h. For the same compound, the half-life [5] was 2.31 h, the IC50 [1] was 9.5 nM and the IC50 [6] was 676 nM. It also gave an AUC [7] of 743 ng·h/mL, a clearance [8] of 22.9 mL/min/kg and an AUC [9] of 329 ng·h/mL. It also gave a Cmax [10] of 128 ng/mL, an IC50 [11] of 342 nM and a bioavailability [12] of 14.8%.

With `Cc1ccc(Cn2c(=O)n(C)c3c4cc(-c5cnc6ccccc6c5)ccc4ncc32)cc1` the IC50 [1] was 18.4 nM.

Compound `CC[C@H](Nc1ncnc2[nH]cnc12)c1nc2cccc(F)c2c(=O)n1-c1ccccc1` [IDELALISIB] has an IC50 (TMD8) of 795 nM and an IC50 [6] greater than 1000 nM.
